Measurements as given in ChEMBL document CHEMBL4038284, “Synthesis of novel quinoline-based 4,5-dihydro-1H-pyrazoles as potential anticancer, antifungal, antibacterial and antiprotozoal agents” (Eur J Med Chem, 2017).
≈ marks a conversion by molar mass, not a printed value. Calls of active or inactive are those of the source. No cut-off for these calls is given here.

Experiments:
HOP-62 = experiment: Growth inhibition of human HOP62 cells at 10 uM incubated for 48 hrs by sulforhodamine B assay; format: functional, cell-based
How it was run: (§1)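 NCI 60-cell-line screen at a single 10 µM dose. Cells in RPMI-1640 with 5% FBS and 2 mM L-glutamine, pre-incubated 24 h, then treated for 48 h at 37 °C. TCA fixation, sulforhodamine B staining, absorbance at 515 nm. Percentage growth calculated against time-zero and untreated controls.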

Klebsiella pneumoniae = experiment: Antibacterial activity against ESBL positive Klebsiella pneumoniae ATCC 700603 after 24 hrs by resazurin dye based microdilution assay; format: functional; conditions: Klebsiella pneumoniae, 700603, 24 h
How it was run: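 MIC taken as the lowest concentration giving visible inhibition and/or by resazurin (1 mg/mL). Gentamicin was the control. Run in duplicate, repeated at least three times.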

KM12 = experiment: Growth inhibition of human KM12 cells at 10 uM incubated for 48 hrs by sulforhodamine B assay; format: functional, cell-based
How it was run: (§2)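 NCI 60-line panel, single 10 μM dose. Cells were grown in RPMI-1640 with 5% FBS and 2 mM L-glutamine and pre-incubated 24 h before compound addition (DMSO stock). Exposure was 48 h at 37 °C, 5% CO2. Cells were fixed with cold TCA (10% final), stained with 0.4% SRB, bound dye dissolved in 10 mM Tris base, A515 read. Growth was taken relative to time-zero and untreated control plates.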

UO-31 = experiment: Growth inhibition of human UO31 cells at 10 uM incubated for 48 hrs by sulforhodamine B assay; format: functional, cell-based
How it was run: (§3)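 NCI-60 single-dose screen at 10 µM for 48 h. Cells were grown in RPMI-1640 with 5% FBS and 2 mM L-glutamine and preincubated 24 h before compound. Time-zero plates were TCA-fixed at compound addition. After exposure, cells were TCA-fixed, stained with SRB and read at 515 nm. Percentage growth was calculated against time-zero and untreated-control absorbances.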

U-937 = experiment: Cytotoxicity against human U937 cells after 72 hrs by MTT assay; format: cell-based; conditions: u-937, 72 h
How it was run: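 Exponentially growing U-937 at 1 × 10^5 cells/mL in RPMI-1640 with 10% FBS were exposed to 200, 50, 12.5 and 3.125 µg/mL for 72 h at 37 °C, 5% CO2. MTT for 3 h, stopped with isopropanol/SDS, formazan read at 570 nm, blank-corrected. LC50 by Probit from % viability against untreated cells. Triplicate, at least two independent experiments.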

TK-10 = experiment: Growth inhibition of human TK10 cells at 10 uM incubated for 48 hrs by sulforhodamine B assay; format: functional, cell-based; how it was run: as §3
MCF7 = experiment: Growth inhibition of human MCF7 cells at 10 uM incubated for 48 hrs by sulforhodamine B assay; format: functional, cell-based; how it was run: as §2
Malme-3M = experiment: Growth inhibition of human MALME-3M cells at 10 uM incubated for 48 hrs by sulforhodamine B assay; format: functional, cell-based; how it was run: as §2
Cryptococcus neoformans [1] = experiment: Growth inhibition of Cryptococcus neoformans ATCC 32264 at 31.25 ug/ml incubated for 48 hrs under dark condition by broth microdilution method relative to control; format: functional; conditions: ATCC 32264, 48 h, read-out: GI
How it was run: (§4)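 CLSI M27-A3 broth microdilution in RPMI-1640, DMSO ≤1%. Inoculum 1-5 × 10^3 CFU/mL. Incubated 48 h at 30 °C, dark. % inhibition = 100 − (OD405 test − sterility control)/(OD405 growth control − sterility control), with growth and sterility control wells. Triplicate.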

LOX IMVI = experiment: Growth inhibition of human LOXIMVI cells at 10 uM incubated for 48 hrs by sulforhodamine B assay; format: functional, cell-based; how it was run: as §2
UACC-257 = experiment: Growth inhibition of human UACC257 cells at 10 uM incubated for 48 hrs by sulforhodamine B assay; format: functional, cell-based; how it was run: as §3
Candida albicans [2] = experiment: Growth inhibition of Candida albicans ATCC 10231 at 125 ug/ml incubated for 48 hrs under dark condition by broth microdilution method relative to control; format: functional; conditions: ATCC 10231, 48 h, read-out: GI; how it was run: as §4
Candida albicans [3] = experiment: Growth inhibition of Candida albicans ATCC 10231 at 3.4 ug/ml incubated for 48 hrs under dark condition by broth microdilution method relative to control; format: functional; conditions: ATCC 10231, 48 h, read-out: GI
MDA-MB-468 = experiment: Growth inhibition of human MDA-MB-468 cells at 10 uM incubated for 48 hrs by sulforhodamine B assay; format: functional, cell-based; how it was run: as §2
Plasmodium falciparum = experiment: Antiplasmodial activity against chloroquine-sensitive Plasmodium falciparum 3D7 assessed as reduction in parasitic LDH activity after 48 hrs by Malstat reagent based […] method; format: functional; conditions: 3D7, 48 h
How it was run: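 Unsynchronized P. falciparum 3D7 at 0.5% parasitemia and 1% hematocrit in RPMI with 3% Albumax II. Exposed to 100, 25, 6.25 and 1.56 µg/mL for 48 h at 37 °C under 90% N2/5% CO2/5% O2. After three freeze-thaw cycles, LDH measured with Malstat and NBT/PES, 1 h in the dark, read at 650 nm. IC50 by Probit; triplicate, ≥2 experiments.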

OVCAR-8 = experiment: Growth inhibition of human OVCAR8 cells at 10 uM incubated for 48 hrs by sulforhodamine B assay; format: functional, cell-based; how it was run: as §2
SNB-75 = experiment: Growth inhibition of human SNB75 cells at 10 uM incubated for 48 hrs by sulforhodamine B assay; format: functional, cell-based; how it was run: as §3
DU-145 = experiment: Growth inhibition of human DU145 cells at 10 uM incubated for 48 hrs by sulforhodamine B assay; format: functional, cell-based; how it was run: as §1
Neisseria gonorrhoeae = experiment: Antibacterial activity against beta lactamase positive Neisseria gonorrhoeae ATCC 31426 by oxidase test; format: functional
How it was run: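 Agar dilution MIC on GC agar with 1% isovitalex containing increasing compound concentrations. Plates inoculated with about 1×10^4 CFU (5 µL). MIC is the lowest concentration that inhibited growth, with growth confirmed by oxidase test. Run in duplicate, repeated at least three times.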

SF-295 = experiment: Growth inhibition of human SF295 cells at 10 uM incubated for 48 hrs by sulforhodamine B assay; format: functional, cell-based; how it was run: as §2
M14 = experiment: Growth inhibition of human M14 cells at 10 uM incubated for 48 hrs by sulforhodamine B assay; format: functional, cell-based; how it was run: as §2
HT-29 = experiment: Growth inhibition of human HT-29 cells at 10 uM incubated for 48 hrs by sulforhodamine B assay; format: functional, cell-based; how it was run: as §2
HCT-15 = experiment: Growth inhibition of human HCT15 cells at 10 uM incubated for 48 hrs by sulforhodamine B assay; format: functional, cell-based; how it was run: as §1
Cryptococcus neoformans [4] = experiment: Growth inhibition of Cryptococcus neoformans ATCC 32264 at 7.8 ug/ml incubated for 48 hrs under dark condition by broth microdilution method relative to control; format: functional; conditions: ATCC 32264, 48 h, read-out: GI; how it was run: as §4
SK-MEL-2 = experiment: Growth inhibition of human SK-MEL-2 cells at 10 uM incubated for 48 hrs by sulforhodamine B assay; format: functional, cell-based; how it was run: as §3
ACHN = experiment: Growth inhibition of human ACHN cells at 10 uM incubated for 48 hrs by sulforhodamine B assay; format: functional, cell-based; how it was run: as §1
SN12C = experiment: Growth inhibition of human SN12C cells at 10 uM incubated for 48 hrs by sulforhodamine B assay; format: functional, cell-based; how it was run: as §3
U-251 = experiment: Growth inhibition of human U251 cells at 10 uM incubated for 48 hrs by sulforhodamine B assay; format: functional, cell-based; how it was run: as §3
SW-620 = experiment: Growth inhibition of human SW620 cells at 10 uM incubated for 48 hrs by sulforhodamine B assay; format: functional, cell-based; how it was run: as §3

Row | SMILES | growth inhibition (GI) (HOP-62) | MIC (Klebsiella pneumoniae) [µg/mL] | growth inhibition (GI) (KM12) | growth inhibition (GI) (UO-31) | LC50 (U-937) [µg/mL] | growth inhibition (GI) (TK-10) | growth inhibition (GI) (MCF7) | growth inhibition (GI) (Malme-3M) | inhibition of growth at 31.25 µg/mL (Cryptococcus neoformans [1]) [%] | growth inhibition (GI) (LOX IMVI) | growth inhibition (GI) (UACC-257) | inhibition of growth at 125 µg/mL (Candida albicans [2]) [%] | inhibition of growth at 3.4 µg/mL (Candida albicans [3]) [%] | growth inhibition (GI) (MDA-MB-468) | EC50 (Plasmodium falciparum) [µg/mL] | growth inhibition (GI) (OVCAR-8) | growth inhibition (GI) (SNB-75) | growth inhibition (GI) (DU-145) | MIC (Neisseria gonorrhoeae) [µg/mL] | growth inhibition (GI) (SF-295) | other results
1 | Clc1ccc(C2=NN(c3ccccc3)C(c3cccc(Nc4ccnc5cc(Cl)ccc45)c3)C2)cc1 (configuration not stated) | inactive | > 1000 | inactive | inactive | > 200 | inactive | inactive | inactive | 0 | inactive | inactive | 8.35 | 0 | inactive | 11.7 (≈ 23 µM) | inactive | inactive | inactive | > 1000 | inactive | growth inhibition (GI) (M14): inactive; growth inhibition (GI) (HT-29): inactive; growth inhibition (GI) (HCT-15): inactive; inhibition of growth at 7.8 µg/mL (Cryptococcus neoformans [4]): 0%; growth inhibition (GI) (SK-MEL-2): inactive; growth inhibition (GI) (ACHN): inactive; growth inhibition (GI) (SN12C): inactive; growth inhibition (GI) (U-251): inactive; growth inhibition (GI) (SW-620): inactive
2 | Clc1ccc(C2=NN(c3cc(Cl)cc(Cl)c3)C(c3cccc(Nc4ccnc5cc(Cl)ccc45)c3)C2)cc1 (configuration not stated) | inactive | > 1000 | inactive | inactive | > 200 | inactive | inactive | inactive | 0 | inactive | inactive | 31.5 | 1.64 | inactive | 11.3 (≈ 19.6 µM) | inactive | inactive | inactive | > 1000 | inactive | growth inhibition (GI) (M14): inactive; growth inhibition (GI) (HT-29): inactive; growth inhibition (GI) (HCT-15): inactive; inhibition of growth at 7.8 µg/mL (Cryptococcus neoformans [4]): 0%; growth inhibition (GI) (SK-MEL-2): inactive; growth inhibition (GI) (ACHN): inactive; growth inhibition (GI) (SN12C): inactive; growth inhibition (GI) (U-251): inactive; growth inhibition (GI) (SW-620): inactive
3 | COc1ccc(C2=NN(c3ccc(Cl)cc3)C(c3cccc(Nc4ccnc5cc(Cl)ccc45)c3)C2)cc1 (configuration not stated) | inactive | > 1000 | inactive | inactive | > 200 | inactive | inactive | inactive | 13.1 | inactive | inactive | 1.92 | 0 | inactive | 44.6 (≈ 82.6 µM) | inactive | inactive | inactive | > 1000 | inactive | growth inhibition (GI) (M14): inactive; growth inhibition (GI) (HT-29): inactive; growth inhibition (GI) (HCT-15): inactive; inhibition of growth at 7.8 µg/mL (Cryptococcus neoformans [4]): 10.1%; growth inhibition (GI) (SK-MEL-2): inactive; growth inhibition (GI) (ACHN): inactive; growth inhibition (GI) (SN12C): inactive; growth inhibition (GI) (U-251): inactive; growth inhibition (GI) (SW-620): inactive
